The values below come from ChEMBL document CHEMBL1144433, “1-Amino-1,2,3,4-tetrahydronaphthalene-2-carboxylic acid as a Tic mimetic: application in the synthesis of potent human melanocortin-4 receptor selective agonists” (Bioorg Med Chem Lett, 2005).

One data set deals with Melanocortin receptor 5 (Homo sapiens, UniProt P33032). As to the kind of experiment: Concentration required for 50% inhibition by displacement of [125I]NDP-alpha-MSH of human MC5R expressed in CHO cells. Type of data set: cell-based. The essentials: (§1)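 Competition binding against [125I]-NDP-α-MSH at human melanocortin receptors expressed in CHO cells. Values are means ± standard error from at least three determinations.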
Background: Loss of bound radioactivity is the signal in a displacement assay; it reports binding, not function.

Another data set has as its target Melanocortin receptor 4 (Homo sapiens, UniProt P32245). As to the kind of experiment: Concentration required for 50% inhibition by displacement of [125I]NDP-alpha-MSH of human MC4R expressed in CHO cells. Type of data set: cell-based. A digest of the protocol: as §1
The next data set concerns the target Melanocortin receptor 3 (Homo sapiens, UniProt P41968). The data set is described as follows: Concentration required for 50% inhibition by displacement of [125I]NDP-alpha-MSH of human MC3R expressed in CHO cells. Type of data set: cell-based.
Data set [1] has as its target Melanocyte-stimulating hormone receptor (Homo sapiens, UniProt Q01726). The data set is described as follows: Concentration required for 50% inhibition by displacement of [125I]NDP-alpha-MSH of human MC1R expressed in CHO cells. Type of data set: cell-based.
Data set [2] is described as follows: Pharmacokinetic parameter max half life studied in dog. Type of data set: ADME, organism-based, Canis lupus familiaris. Particulars: in vivo. The essentials: (§2)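 Beagle dogs were dosed with a solution in EtOH/PEG/water (1:4:5), 0.5 mg iv and 2.0 mg/kg po. F, clearance, Vdss, t1/2 and tmax were derived from these doses.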
Data set [3] is described as follows: Pharmacokinetic parameter F studied in dog. To be noted: in vivo. The format is ADME, organism-based, Canis lupus familiaris. A digest of the protocol: as §2
The nature of data set [4]: Pharmacokinetic parameter F studied in rat. Type of data set: ADME, organism-based. To be noted: in vivo. The essentials:
(§3)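 Sprague–Dawley rats were dosed with a EtOH/PEG/water (1:4:5) solution, 1 mg/kg iv and 4 mg/kg po. F, clearance, Vdss and t1/2 were derived from these doses.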

Data set [5] is described as follows: Pharmacokinetic parameter Cl(clearance) studied in dog. Type of data set: ADME, organism-based, Canis lupus familiaris. To be noted: in vivo. The essentials: as §2
Data set [6] is described as follows: Pharmacokinetic parameter Vdss studied in rat. The format is ADME, organism-based. Particulars: in vivo, read-out: Vdss. A digest of the protocol:
as §3

Data set [7] can be described thus: Pharmacokinetic parameter hal life studied in dog. Type of data set: ADME, organism-based, Canis lupus familiaris. To be noted: in vivo. The essentials: as §2
Data set [8] can be described thus: Pharmacokinetic parameter Cl(clearance) studied in rat. Particulars: in vivo. Type of data set: ADME, organism-based. The essentials:
as §3

A short description of data set [9]: Pharmacokinetic parameter Vdss studied in dog. The format is ADME, organism-based, Canis lupus familiaris. To be noted: in vivo, read-out: Vdss. A digest of the protocol:
as §2

Data set [10] can be described thus: Pharmacokinetic parameter hal life studied in rat. The format is ADME, organism-based. To be noted: in vivo. The essentials:
as §3

The IC50 is the concentration that inhibits the measured activity by half. Read a low IC50 as inhibition by little substance. Broadly, the Tmax is the time at which the peak concentration occurs. In general, bioavailability refers to the share of a dose that reaches the circulation, judged against a reference dose that is usually intravenous. Read a low bioavailability as little systemic uptake. In general, clearance refers to the rate of elimination divided by the concentration. Broadly, the half-life is how long it takes for the measured level to halve. A higher half-life goes with slow decline.

Melanocortin receptor 3, sequence (P41968 whole entry): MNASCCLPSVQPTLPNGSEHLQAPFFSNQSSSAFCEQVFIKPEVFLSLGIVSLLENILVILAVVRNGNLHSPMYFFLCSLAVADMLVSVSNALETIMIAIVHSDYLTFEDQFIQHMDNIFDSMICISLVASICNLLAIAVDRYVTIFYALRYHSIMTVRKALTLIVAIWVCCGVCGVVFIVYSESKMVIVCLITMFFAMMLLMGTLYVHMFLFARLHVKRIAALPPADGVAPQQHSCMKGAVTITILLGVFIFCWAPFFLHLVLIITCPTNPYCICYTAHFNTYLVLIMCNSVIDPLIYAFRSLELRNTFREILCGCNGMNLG
Melanocortin receptor 4, sequence (P32245 whole entry): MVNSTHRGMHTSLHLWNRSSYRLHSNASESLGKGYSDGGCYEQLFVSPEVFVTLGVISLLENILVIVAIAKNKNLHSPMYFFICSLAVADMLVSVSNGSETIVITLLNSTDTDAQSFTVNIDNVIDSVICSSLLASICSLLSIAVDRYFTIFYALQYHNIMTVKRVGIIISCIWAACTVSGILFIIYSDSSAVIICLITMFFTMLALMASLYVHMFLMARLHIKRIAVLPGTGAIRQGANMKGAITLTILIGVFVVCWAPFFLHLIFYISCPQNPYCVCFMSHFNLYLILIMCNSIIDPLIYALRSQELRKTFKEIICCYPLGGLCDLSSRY
Melanocyte-stimulating hormone receptor, sequence (Q01726 whole entry): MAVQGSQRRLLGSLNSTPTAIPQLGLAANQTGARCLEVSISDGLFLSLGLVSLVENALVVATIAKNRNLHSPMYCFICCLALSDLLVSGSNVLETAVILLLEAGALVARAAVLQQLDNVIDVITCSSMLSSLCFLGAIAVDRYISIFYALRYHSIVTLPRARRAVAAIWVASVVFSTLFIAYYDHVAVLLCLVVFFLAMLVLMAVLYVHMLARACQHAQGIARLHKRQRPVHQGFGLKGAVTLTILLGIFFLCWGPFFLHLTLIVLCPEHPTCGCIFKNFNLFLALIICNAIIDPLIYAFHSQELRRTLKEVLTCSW
Melanocortin receptor 5, sequence (P33032 whole entry): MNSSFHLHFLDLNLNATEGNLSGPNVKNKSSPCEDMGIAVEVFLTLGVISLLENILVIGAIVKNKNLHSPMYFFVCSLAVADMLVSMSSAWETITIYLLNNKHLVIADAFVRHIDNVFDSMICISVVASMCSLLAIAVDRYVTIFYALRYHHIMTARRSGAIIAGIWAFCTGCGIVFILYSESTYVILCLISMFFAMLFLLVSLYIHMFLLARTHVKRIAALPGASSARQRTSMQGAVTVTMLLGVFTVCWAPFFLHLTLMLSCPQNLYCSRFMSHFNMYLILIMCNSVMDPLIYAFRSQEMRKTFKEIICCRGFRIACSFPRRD

`CC(C)(C)NC(=O)C1(C2CCCCC2)CCN(C(=O)[C@@H](Cc2ccc(Cl)cc2)NC(=O)C2Cc3ccccc3C2N)CC1` (some centres undefined): the IC50 on Melanocortin receptor 5 was determined as 34 nM; on Melanocortin receptor 4 it was 1.9 nM; at Melanocortin receptor 3, 83 nM; in data set [1] it was 1400 nM.
The matching figures for `CC(C)(C)NC(=O)C1(C2CCCCC2)CCN(C(=O)[C@@H](Cc2ccc(Cl)cc2)NC(=O)[C@@H]2CCc3ccccc3[C@@H]2N)CC1`: 24 nM, 0.77 nM, 32 nM and 980 nM.
The corresponding values for `CC(C)(C)NC(=O)C1(C2CCCCC2)CCN(C(=O)[C@@H](Cc2ccc(Cl)cc2)NC(=O)C2CCCc3ccccc3C2N)CC1` (some centres undefined) are 54 nM, 1.1 nM, 97 nM and 220 nM.
On to `CC(C)(C)NC(=O)C1(C2CCCCC2)CCN(C(=O)[C@@H](Cc2ccc(Cl)cc2)NC(=O)[C@H]2CCc3ccccc3[C@H]2N)CC1`, for which the IC50 at Melanocortin receptor 5 came to 64 nM; on Melanocortin receptor 4, 0.37 nM; at Melanocortin receptor 3 it was 120 nM; in [1], 530 nM. The Tmax in data set [2] worked out at 2 h. The figures for the bioavailability in data set [3] and in [4] were 42% and 11%, respectively. Also, the figures for the clearance in data set [5] and in data set [8] were 11 mL/min/kg and 35 mL/min/kg, respectively. Also, the results for the Vd in [6] and in [9] were 3.9 L/kg and 2.9 L/kg, respectively. In addition, the figures for the half-life in [7] and in data set [10] were 204 min and 120 min, respectively.
For `CC(C)(C)NC(=O)C1(C2CCCCC2)CCN(C(=O)[C@@H](Cc2ccc(Cl)cc2)NC(=O)[C@H]2CCc3ccccc3[C@@]2(C)N)CC1`, the IC50 on Melanocortin receptor 5 was 31 nM; at Melanocortin receptor 4 it was 1.1 nM; at Melanocortin receptor 3 it was 170 nM; in data set [1], 620 nM.
